The source of these data is ChEMBL document CHEMBL1136626, “Discovery of novel and selective IKK-beta serine-threonine protein kinase inhibitors. Part 1” (Bioorg Med Chem Lett, 2003).

Assay [1] has as its target T1, Inhibitor of nuclear factor kappa-B kinase subunit beta (Homo sapiens, UniProt O14920).
T1 sequence (O14920 whole entry): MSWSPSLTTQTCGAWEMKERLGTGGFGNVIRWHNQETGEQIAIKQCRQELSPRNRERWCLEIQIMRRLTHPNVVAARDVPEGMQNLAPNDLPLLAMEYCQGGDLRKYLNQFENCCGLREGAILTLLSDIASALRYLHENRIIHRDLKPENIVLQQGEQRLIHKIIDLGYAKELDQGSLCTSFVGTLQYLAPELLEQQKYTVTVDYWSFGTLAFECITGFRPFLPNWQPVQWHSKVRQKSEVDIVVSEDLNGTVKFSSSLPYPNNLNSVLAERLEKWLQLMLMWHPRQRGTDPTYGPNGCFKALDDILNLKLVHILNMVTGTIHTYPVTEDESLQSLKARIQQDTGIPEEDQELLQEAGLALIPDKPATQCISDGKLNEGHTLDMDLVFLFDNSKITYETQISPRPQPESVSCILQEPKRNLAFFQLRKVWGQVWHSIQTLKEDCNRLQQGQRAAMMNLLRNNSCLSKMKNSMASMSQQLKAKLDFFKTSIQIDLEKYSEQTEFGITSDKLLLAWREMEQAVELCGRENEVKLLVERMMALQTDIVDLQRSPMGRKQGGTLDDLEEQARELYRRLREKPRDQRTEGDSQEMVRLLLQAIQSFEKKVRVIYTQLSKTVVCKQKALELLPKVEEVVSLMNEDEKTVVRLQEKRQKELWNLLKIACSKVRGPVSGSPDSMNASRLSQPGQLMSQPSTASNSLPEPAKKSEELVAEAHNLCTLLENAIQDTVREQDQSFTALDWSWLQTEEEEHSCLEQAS
Kind of assay: In vitro inhibitory concentration required against recombinant human IkB kinase beta (IKK-beta). Summed up:
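Recombinant His-tagged human IKK-β from baculovirus-infected insect cells, final […], with biotinylated GST-IκBα(1-54) substrate (final 0.2) in Tris-HCl pH 7.6 buffer with MgCl₂, DTT, Na₃VO₄ and BSA; DMSO final 0.25%. Started with ATP plus [γ-³³P]ATP, 2 h at rt, stopped with EDTA. Substrate captured on streptavidin plates, washed, counted by scintillation.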

Another assay deals with A549. Kind of assay: In vitro concentration required to inhibit the TNF-alpha-induced RANTES production in A549 human lung epithelium cell line. Type of assay: functional, cell-based. Summed up:
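A549 human lung epithelial cells grown in D-MEM with 10% FCS, penicillin/streptomycin and 2 mM glutamine. Cells (4×10⁴/well) pretreated 1 h with compound or vehicle (0.1% DMSO), then stimulated with 100 ng/mL TNF-α for 24 h. RANTES in supernatants measured by quantitative sandwich fluorescent immunoassay.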

In assay [2] the test system is Mus musculus. Kind of assay: In vivo LPS-induced TNF-alpha production in mice after oral administration (60 min pretreatment). Type of assay: functional. Summed up: (§1)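 Eight-week-old female BALB/c mice given 200 (per mouse) LPS ip in saline. Compound dosed ip 30 min before LPS, or po in 10% cremophor/saline 60 min before. Blood taken under pentobarbital anaesthesia 90 min after LPS. Plasma TNFα measured by ELISA; mean of 5 mice per group used to calculate percent reduction versus LPS controls; ED₅₀ reported.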

Assay [3] concerns Mus musculus. Nature of the assay: In vivo LPS-induced TNF-alpha production in mice after ip administration (30 min pretreatment). It is filed as functional. Summed up:
as §1

The target in assay [4] is T2, Inhibitor of nuclear factor kappa-B kinase subunit alpha (Homo sapiens, UniProt O15111).
T2 sequence (O15111 whole entry): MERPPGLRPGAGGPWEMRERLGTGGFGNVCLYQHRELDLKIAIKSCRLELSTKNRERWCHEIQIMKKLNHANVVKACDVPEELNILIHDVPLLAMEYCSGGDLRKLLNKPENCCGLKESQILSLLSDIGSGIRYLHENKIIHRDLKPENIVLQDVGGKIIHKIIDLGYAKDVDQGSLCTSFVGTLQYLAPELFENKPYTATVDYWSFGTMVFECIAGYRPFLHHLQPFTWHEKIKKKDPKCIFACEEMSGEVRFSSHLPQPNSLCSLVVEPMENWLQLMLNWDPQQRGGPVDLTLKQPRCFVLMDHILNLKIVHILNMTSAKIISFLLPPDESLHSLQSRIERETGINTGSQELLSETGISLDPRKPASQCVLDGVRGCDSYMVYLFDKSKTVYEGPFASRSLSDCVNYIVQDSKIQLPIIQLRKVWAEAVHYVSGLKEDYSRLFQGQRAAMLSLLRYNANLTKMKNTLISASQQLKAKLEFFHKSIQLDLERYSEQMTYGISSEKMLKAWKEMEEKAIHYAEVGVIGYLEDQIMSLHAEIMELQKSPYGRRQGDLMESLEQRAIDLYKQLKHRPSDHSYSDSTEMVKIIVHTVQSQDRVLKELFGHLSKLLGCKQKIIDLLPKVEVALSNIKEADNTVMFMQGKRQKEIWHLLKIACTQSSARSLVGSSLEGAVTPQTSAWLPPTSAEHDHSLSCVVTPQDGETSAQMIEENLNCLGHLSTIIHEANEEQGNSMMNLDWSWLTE
Kind of assay: Inhibition of human IKK-alpha kinase.

Assay [5] addresses T3, Dual specificity mitogen-activated protein kinase kinase 4 (Homo sapiens, UniProt P45985).
T3 sequence (P45985 whole entry): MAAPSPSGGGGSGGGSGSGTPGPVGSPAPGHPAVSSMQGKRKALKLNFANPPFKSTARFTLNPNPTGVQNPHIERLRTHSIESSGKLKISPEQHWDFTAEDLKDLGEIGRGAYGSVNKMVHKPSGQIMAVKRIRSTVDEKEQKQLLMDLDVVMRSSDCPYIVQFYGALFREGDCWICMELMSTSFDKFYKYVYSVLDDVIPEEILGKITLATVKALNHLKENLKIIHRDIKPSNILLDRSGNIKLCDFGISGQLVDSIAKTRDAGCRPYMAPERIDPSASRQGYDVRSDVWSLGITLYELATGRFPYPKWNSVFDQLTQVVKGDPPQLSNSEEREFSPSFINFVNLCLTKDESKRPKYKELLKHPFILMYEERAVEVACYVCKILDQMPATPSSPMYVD
Nature of the assay: Inhibition of human mitogen-activated protein kinase kinase 4 (MKK4).

In assay [6] the target is Tyrosine-protein kinase SYK (Homo sapiens, UniProt P43405). Kind of assay: Inhibition of human Syk.

As for `N#Cc1c(-c2ccc(C(=O)O)cc2)cc(-c2ccccc2O)nc1N`, the IC50 in assay [1] was 0.7 µM; in the assay on A549, greater than 50 µM.
For `N#Cc1c(-c2cccc(NC(=O)C(O)CCC(=O)O)c2)cc(-c2cc(Cl)ccc2O)nc1N` (configuration not stated) the same measures were 5.5 µM and greater than 50 µM.
For the compound `N#Cc1c(-c2ccc(C(=O)NCCN3CCCCC3)cc2)cc(-c2ccccc2O)nc1N`, the IC50 in assay [1] is 0.6 µM; in the assay on A549 it was greater than 50 µM.
Taken in the same sequence, the figures for `COc1ccccc1-c1cc(-c2cccc(NC(=O)C(O)CCC(=O)O)c2)c(C#N)c(N)n1` (configuration not stated) were greater than 20 µM and greater than 50 µM.
Taken in the same sequence, the figures for `Cc1c(-c2ccccc2O)nc(N)c(C#N)c1-c1cccc(NC(=O)C(O)CCC(=O)O)c1` (configuration not stated) were greater than 20 µM and greater than 50 µM.
Consider `N#Cc1c(-c2ccc(NC(=O)CCN3CCCCC3)cc2)cc(-c2ccccc2O)nc1N`, for which the IC50 in assay [1] was 1 µM; in the assay on A549, greater than 50 µM.
`N#Cc1c(-c2ccc([N+](=O)[O-])cc2)cc(-c2ccccc2O)nc1N`: the figures for the IC50 (in assay [1]; in the assay with A549) were greater than 20 µM and greater than 50 µM, respectively.
Consider `N#Cc1c(-c2ccc(NC(=O)CCCC(=O)O)cc2)cc(-c2ccccc2O)nc1N`, for which the IC50 in assay [1] was 0.5 µM; in the assay with A549 it was greater than 50 µM.
On to `N#Cc1c(-c2cccc(N)c2)cc(-c2ccccc2O)nc1N`, for which the IC50 is 20 µM in assay [1] and greater than 50 µM with A549.
In the case of `N#Cc1c(-c2cccc(NC(=O)CCCC(=O)O)c2)cc(-c2ccccc2O)nc1N`, the IC50 was 1.4 µM in assay [1] and greater than 50 µM in the assay with A549.
For `N#Cc1c(-c2cccc(NC(=O)C(N)CC(=O)O)c2)cc(-c2ccccc2O)nc1N` (configuration not stated) the same measures were 0.6 µM and 15 µM.
Regarding `N#Cc1c(-c2cccc(NC(=O)CCN3CCCCC3)c2)cc(-c2ccccc2O)nc1O`, the IC50 is greater than 20 µM in assay [1] and greater than 50 µM in the assay on A549.
Consider `N#Cc1c(-c2cccc(NC(=O)CN3CCCCC3)c2)cc(-c2ccccc2O)nc1N`, for which the IC50 in assay [1] is 3 µM; with A549, 15 µM.
Consider `COc1cccc(O)c1-c1cc(-c2cccc(NC(=O)C(O)CCC(=O)O)c2)c(C#N)c(N)n1` (configuration not stated), for which the figures for the IC50 (in assay [1]; in the assay with A549) were 2 µM and greater than 50 µM, respectively.
As to `Cc1cccc(O)c1-c1cc(-c2cccc(NC(=O)C(O)CCC(=O)O)c2)c(C#N)c(N)n1` (configuration not stated), the IC50 was greater than 20 µM in assay [1] and greater than 50 µM in the assay on A549.
In the case of `N#Cc1c(-c2ccccc2C(=O)NCCN2CCCCC2)cc(-c2ccccc2O)nc1N`, the IC50 in assay [1] amounted to 0.5 µM; in the assay with A549, 6 µM.
`CC(=O)Nc1nc(-c2ccccc2O)cc(-c2cccc(NC(=O)CCN3CCCCC3)c2)c1C#N`: the results for the IC50 (in assay [1]; with A549) were 15 µM and 30 µM, respectively.
Take `N#Cc1c(-c2ccc(N3CCCCC3)c(NC(=O)CCN3CCCCC3)c2)cc(-c2ccccc2O)nc1N`: the IC50 in assay [1] amounted to 2.5 µM; with A549 it was 5 µM.
Regarding `COc1ccc(O)c(-c2cc(-c3cccc(NC(=O)C(O)CCC(=O)O)c3)c(C#N)c(N)n2)c1` (configuration not stated), the IC50 in assay [1] was 5.3 µM; with A549, greater than 50 µM.
As for `N#Cc1c(-c2cccc(C(=O)NCCN3CCCCC3)c2)cc(-c2ccccc2O)nc1N`, the IC50 amounted to 1.8 µM in assay [1] and 15 µM in the assay with A549.
Taken in the same sequence, the figures for `N#Cc1c(-c2cccc(C(=O)O)c2)cc(-c2ccccc2O)nc1N` were 2.5 µM and greater than 50 µM.
Taken in the same sequence, the figures for `CN(C)c1ccc(-c2cc(-c3ccccc3O)nc(N)c2C#N)cc1` were greater than 20 µM and greater than 50 µM.
In the case of `N#Cc1c(-c2cccc(NC(=O)CCN3CCCCC3)c2)cc(-c2cccc(O)c2)nc1N`, the IC50 in assay [1] was greater than 20 µM; with A549, 10 µM.
For the compound `Cl.N#Cc1c(-c2ccc(N3CCCC3)c(NC(=O)CCN3CCCCC3)c2)cc(-c2ccccc2O)nc1N`, the results for the ED50 with Mus musculus [2] and with Mus musculus [3] were 10.1 mg/kg and 0.8 mg/kg, respectively. The IC50 in assay [1] was 1 µM; with A549, 0.8 µM.
Take `CCN(CC)c1nc(-c2ccccc2O)cc(-c2cccc(NC(=O)CCN3CCCCC3)c2)c1C#N`: the IC50 in assay [1] is greater than 20 µM.
Take `N#Cc1c(-c2cccc(NC(=O)C(O)CCC(=O)[O-])c2)cc(-c2ccccc2O)nc1N.[Na+]` (configuration not stated): the ED50 in the assay on Mus musculus [2] stood at 18.7 mg/kg; with Mus musculus [3], 1.3 mg/kg. Also, the IC50 is 0.9 µM in assay [1] and 20 µM in the assay with A549.
In the case of `N#Cc1c(-c2cccc(NC(=O)CCN3CCCCC3)c2)cc(-c2ccccc2O)nc1N`, the ED50 in the assay with Mus musculus [2] is 2 mg/kg; with Mus musculus [3], less than 0.03 mg/kg. Besides, the IC50 was 0.6 µM in assay [1]; 20 µM in assay [4]; greater than 20 µM in assay [5]; 7 µM in the assay on A549; greater than 20 µM in assay [6].
Take `N#Cc1c(-c2cccc(NC(=O)CC(N)C(=O)O)c2)cc(-c2ccccc2O)nc1N` (configuration not stated): the results for the IC50 (in assay [1]; in the assay with A549) were 0.6 µM and 35 µM, respectively.
Turning to `N#Cc1c(-c2ccccc2C(=O)O)cc(-c2ccccc2O)nc1N`, the IC50 was 0.7 µM in assay [1] and greater than 50 µM in the assay on A549.
For `N#Cc1c(-c2cccc(NC(=O)C(O)CCC(=O)O)c2)cc(-c2ccccc2)nc1N` (configuration not stated) the same measures were greater than 20 µM and greater than 50 µM.
On to `N#Cc1c(-c2cccc(NC(=O)C(O)CCC(=O)O)c2)cc(-c2ccc(O)cc2)nc1N` (configuration not stated), for which the half-inhibitory concentration (IC50) in assay [1] was greater than 20 µM; in the assay on A549, greater than 50 µM.
Consider `N#Cc1c(-c2cccc(NC(=O)C(O)CCC(=O)O)c2)cc(-c2cc(F)ccc2O)nc1N` (configuration not stated), for which the values for the IC50 (in assay [1]; in the assay with A549) were 1.7 µM and greater than 50 µM, respectively.
For `CN(C)c1ccc(-c2cc(-c3ccccc3O)nc(N)c2C#N)cc1NC(=O)CCN1CCCCC1.Cl`, the values for the IC50 (in assay [1]; in the assay on A549) were 0.8 µM and 8 µM, respectively. For the same compound, the ED50 in the assay with Mus musculus [3] was 0.6 mg/kg.
For the compound `COCC(=O)Nc1cccc(-c2cc(-c3ccccc3O)nc(N)c2C#N)c1`, the IC50 was 1.4 µM in assay [1] and greater than 50 µM with A549.

By IC50 is commonly meant the concentration that inhibits the measured activity by half. The ED50 is the dose at which the effect has come halfway, by size or by number of responders.
